Screening data as filed in PubChem.
AP ELISA ortho – alternative pathway complement inhibition, orthogonal assay; Human serum alternative complement pathway, LPS-coated ELISA, C3 deposition; tested in compound mixtures; inhibition, % at 5 µM; actives 0.08% (n = 62,000);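 active means inhibition above 30% in each of the two pooled mixtures holding the compound, so the lower value exceeds 30%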
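Assay system: human serum alternative complement pathway, C3 deposition on LPS-coated wells; Dosing: 5 µM per compound in ten-compound mixtures; Detection: Anti-C3 ELISA, OD 450 nm; Buffer or medium: Mg2+-EGTA GVB++ buffer containing human serum at 1:15 dilution; Timing: 1 h at 37 °C; Replication: two different pools per compound.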
BAP1 inh – inhibitors of human BAP1 deubiquitinase; calls only at 20 µM; AID 436; recombinant BAP1, Ub-AMC hydrolysis fluorescence kinetic; stronger effect = lower value; actives 0.48% (n = 72,000); Q92560;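 active means activity remaining at or below 50% of control, provided the compound also passes the data quality filters; inactive means the rest, including low values that fail the filters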
Ec RNAP inh – Escherichia coli RNA polymerase inhibition; P0A8V2; E. coli RNA polymerase, fluorescence transcription assay; inhibition, %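 (tested at 10 µM)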; actives 0.2% (n = 62,000); AID 559; in the data active means inhibition above about 20%
Target sequence (P0A8V2 whole entry, looked up): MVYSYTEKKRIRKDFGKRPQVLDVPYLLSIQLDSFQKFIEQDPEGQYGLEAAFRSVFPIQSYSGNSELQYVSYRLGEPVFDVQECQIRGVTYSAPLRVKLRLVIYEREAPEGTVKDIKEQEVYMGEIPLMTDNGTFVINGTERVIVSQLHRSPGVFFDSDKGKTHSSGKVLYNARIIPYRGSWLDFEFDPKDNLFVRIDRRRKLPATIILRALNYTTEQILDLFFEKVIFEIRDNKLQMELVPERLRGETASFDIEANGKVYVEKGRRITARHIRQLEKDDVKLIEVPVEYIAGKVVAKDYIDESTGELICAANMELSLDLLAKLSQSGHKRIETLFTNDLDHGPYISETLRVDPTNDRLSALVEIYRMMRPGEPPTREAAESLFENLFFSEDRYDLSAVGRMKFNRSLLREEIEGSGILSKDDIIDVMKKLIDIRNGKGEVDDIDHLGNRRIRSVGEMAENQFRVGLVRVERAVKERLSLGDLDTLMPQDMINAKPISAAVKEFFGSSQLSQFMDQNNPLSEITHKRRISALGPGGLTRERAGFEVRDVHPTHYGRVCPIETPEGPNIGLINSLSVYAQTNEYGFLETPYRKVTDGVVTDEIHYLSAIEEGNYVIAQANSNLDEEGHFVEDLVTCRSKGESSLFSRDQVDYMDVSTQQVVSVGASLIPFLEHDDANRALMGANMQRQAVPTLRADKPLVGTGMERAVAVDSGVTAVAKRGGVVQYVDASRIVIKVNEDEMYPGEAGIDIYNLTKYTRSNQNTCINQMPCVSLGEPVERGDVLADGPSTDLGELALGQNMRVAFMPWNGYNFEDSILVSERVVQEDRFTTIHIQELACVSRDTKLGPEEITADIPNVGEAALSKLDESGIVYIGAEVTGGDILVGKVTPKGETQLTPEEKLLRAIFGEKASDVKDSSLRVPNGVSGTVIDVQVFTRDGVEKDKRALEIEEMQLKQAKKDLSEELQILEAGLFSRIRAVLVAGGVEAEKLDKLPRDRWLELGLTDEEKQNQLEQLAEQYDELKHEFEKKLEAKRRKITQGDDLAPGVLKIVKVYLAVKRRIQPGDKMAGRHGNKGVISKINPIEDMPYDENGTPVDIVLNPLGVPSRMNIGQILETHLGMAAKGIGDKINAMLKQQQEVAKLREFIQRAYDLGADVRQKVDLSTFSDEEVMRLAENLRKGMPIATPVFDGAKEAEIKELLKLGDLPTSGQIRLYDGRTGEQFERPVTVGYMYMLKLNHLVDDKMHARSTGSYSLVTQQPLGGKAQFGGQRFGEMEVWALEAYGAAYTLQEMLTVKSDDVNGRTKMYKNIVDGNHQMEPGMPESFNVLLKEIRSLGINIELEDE
BAP1 inh confirm – confirmation of human BAP1 enzyme inhibitors | shares compounds with BAP1 inh | purified BAP1, Ub-ethyl ester hydrolysis, HPLC; stronger effect = lower value | % of control activity, % at 20 µM | actives 8% (n = 310) | AID 753;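 active means percent of control activity at or below 60%; inconclusive means HPLC trace unusable from injection failure or solvent front hiding peaks; inactive means the rest, plus ubiquitin peak ratio over a set limit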
Hits are given with their value; i = inactive; ? = inconclusive; nt = not tested or not shown; + = active, no number. Most compounds without a hit are left out; they make up all but 0.66% or so of the library.

SMILES	AP ELISA ortho	BAP1 inh	Ec RNAP inh	BAP1 inh confirm
COc1ccc(OCC(O)Cn2c(N3CCOCC3)nc3c2c(=O)n(C)c(=O)n3C)cc1 (stereo not given)	nt	i	nt	nt
CN(C)c1ccc(NC(=O)CSc2nc3ccccc3c(=O)n2C2CCCCC2)cc1	i	+	i	57
O=C(Nc1ccc(O)c(-c2nc3ccccc3s2)c1)c1ccc(S(=O)(=O)N2CCCCC2)cc1	nt	i	nt	nt
CCOC(=O)c1sc2nc(NC(=O)c3cccs3)sc2c1C	i	i	i	nt
COc1ccccc1OCc1nnc(SCC(=O)Nc2ccc(C)cc2)n1C	i	i	i	nt
CCOC(=O)c1sc2nc(NC(=O)COc3ccccc3)sc2c1C	i	+	i	i
Brc1ccc(C2Nc3cccc4cccc(c34)N2)o1	i	+	i	i
COC(=O)c1c(NC(=O)c2cccc(F)c2)sc2c1CCC(C(C)(C)C)C2 (stereo not given)	nt	i	nt	nt
Nc1nc(-c2cccnc2)nn1C(=O)COc1ccccc1	i	+	i	i
COc1cc(C2NC(=S)NC(C)=C2C(N)=O)ccc1OCC(C)C (stereo not given)	nt	i	nt	nt
O=C(CSc1nnc(COc2ccc3c(c2)CCCC3)o1)Nc1ccc(F)cc1	i	+	i	i
COCCn1nnnc1C(C(C)C)N(Cc1cccnc1)Cc1cc2cc(OC)ccc2[nH]c1=O (stereo not given)	i	+	i	i
CCOC(=O)c1ccc(NC(=O)CCc2c[nH]c3ccccc23)cc1	nt	i	nt	nt
CC1=C(C(=O)Nc2ccccc2)C(c2ccc(C)o2)n2c(s/c(=C\c3ccco3)c2=O)=N1 (stereo not given)	i	+	i	i
COc1ccc2cc(C(c3nnnn3Cc3ccc(F)cc3)N3CCCCCC3)c(=O)[nH]c2c1 (stereo not given)	i	i	i	nt
COC(=O)c1sc2ccccc2c1NC(=O)c1ccccc1Br	nt	i	nt	nt
O=C(Nc1ccc(N2CCN(C(=O)c3ccco3)CC2)c(Cl)c1)c1c(F)c(F)c(F)c(F)c1F	i	+	i	?
CCCCCn1c(SCCc2ccccc2)nc2c1c(=O)[nH]c(=O)n2C	i	i	i	nt
COc1ccc2cc3c(N)c(C(=O)NCc4ccco4)sc3nc2c1	i	i	i	nt
COc1ccc(NC(=O)CSc2nnc(CNc3ccc(F)cc3)o2)c(OC)c1	i	i	nt	nt
CCOc1ccc(OCC)c(NC(=O)c2[nH]c(C)c(C(C)=O)c2C)c1	i	+	i	i
CCCOc1ccc(C(=O)Oc2cccc3cccnc23)cc1	nt	i	nt	nt
COc1ccc(C2Nc3ccccc3C(=O)N2Cc2ccccc2)cc1CN1C(=O)c2ccccc2C1=O (stereo not given)	nt	i	nt	nt
O=C(Nc1c(C(=O)Nc2ccc(Br)cc2)cnn1-c1ccccc1)c1ccccc1Cl	nt	i	nt	nt
CCOc1ccc(-n2c(C)nc3c(cnn3-c3ccc(Cl)cc3)c2=O)cc1	i	i	i	nt
SMILES	AP ELISA ortho	BAP1 inh	Ec RNAP inh	BAP1 inh confirm
CCc1nc2c(cnn2-c2ccc(Cl)cc2)c(=O)n1-c1ccc(OC)cc1	i	+	i	i
COc1cc(C(=O)N2N=C(c3ccccc3)CC2c2ccccc2[N+](=O)[O-])cc(OC)c1OC (stereo not given)	nt	i	nt	nt
CCCCCOC(=O)CSc1nc2c(c(=O)[nH]c(=O)n2C)n1CCc1ccccc1	nt	+	nt	i
COc1cccc2sc(=NC(=O)C3CCCCC3)n(C)c12	nt	i	nt	nt
Nc1nc(-c2cccnc2)nn1C(=O)CCc1ccccc1	nt	i	nt	nt
Cc1ccccc1OCc1nnc(SCC(=O)Nc2ccc3c(c2)oc2ccccc23)n1C	i	+	i	i
COc1cccc(-n2nc(C(=O)Nc3ccc4c(c3)OCO4)c3ccccc3c2=O)c1	i	i	i	nt
COCCn1nnnc1C(C(C)C)N(Cc1ccccc1)Cc1cc2cc(OC)ccc2[nH]c1=O (stereo not given)	i	i	i	nt
COc1ccc(OC)c2c1sc(=NC(=O)c1ccco1)n2C	i	+	i	i
COc1ccc(C2C=C(Nc3ccc(Cl)cc3)C(=O)N2c2ccc(Cl)cc2)cc1OC (stereo not given)	nt	i	nt	nt
CCOC(=O)c1ccc(NC(=O)CCc2ccc(CC)o2)cc1	i	+	i	i
COC(=O)c1ccccc1NC(=O)COc1ccc(OC)cc1	nt	i	nt	nt
Cc1ccc(-c2cc(C(=O)OCC(=O)Nc3cc(C)on3)c3ccccc3n2)c(C)c1	i	+	i	i
CCN(CC)S(=O)(=O)c1ccc(C(=O)NC2C3CC4CC(C3)CC2C4)cc1 (stereo not given)	nt	i	nt	nt
C=CCn1c(=S)oc2ccccc21	nt	i	nt	nt
COC(=O)c1ccc(N2C(=O)c3ccc(C(=O)Oc4ccccc4)cc3C2=O)cc1	nt	i	nt	nt
CCOC(=O)c1[nH]c(C)c(C(=O)Nc2cc(OC)ccc2OC)c1C	i	i	i	nt
COc1ccc(C2C(C(=O)Nc3ccccc3)=C(C)N=C3SCC(=O)N32)cc1 (stereo not given)	nt	i	nt	nt
COc1ccc(-n2nc(C(=O)Nc3ccc4c(c3)OCO4)c3c4ccccc4n(C)c3c2=O)cc1	i	+	i	i
Cc1ccc([N+](=O)[O-])cc1N1COc2ccc3ccccc3c2C1	nt	i	nt	nt
Oc1ccccc1C1Nc2cccc3cccc(c23)N1	i	nt	i	nt
Nc1c(C(=O)NCc2ccco2)sc2nc3c(cc12)C(=O)CCC3	i	+	i	i
COC(=O)c1ccc(C(=O)Nc2ccc(C(=O)OC)cc2[N+](=O)[O-])cc1	nt	i	nt	nt
Cc1ccccc1C(=O)N1CCN(c2ccc(NC(=O)c3ccco3)cc2Cl)CC1	i	i	i	nt
Cc1cc(NC(=O)CSc2nc3ccccc3c(=O)n2C2CCCC2)no1	i	i	i	nt
Cc1ccc2nc(-c3ccccc3Cl)cc(C(=O)Nc3cc(C)on3)c2c1	i	i	i	nt
Cc1ccccc1NC(=O)CN(c1cccc([N+](=O)[O-])c1)S(=O)(=O)c1ccccc1	nt	i	nt	nt
O=C1OC(c2ccc(Br)cc2)(c2ccc(Br)cc2)c2ccccc21	nt	i	nt	nt
CCOC(=O)c1ccc(NC(=O)COc2c(C)cc(C)cc2C)cc1	nt	i	nt	nt
COc1ccc2cc(C(c3nnnn3Cc3ccccc3)N3CCCCCC3)c(=O)[nH]c2c1 (stereo not given)	i	+	i	50
